From PubChem BioAssay
Compounds with a hit are over-represented: about 4.1% of the library has one in this group of screens.
HCV NS3 hel inh: blocks Hepatitis C virus NS3 helicase unwinding; NS3 helicase DNA unwinding, Cy5 molecular beacon fluorescence; inhibition, % at 10.9 µM; 290,000 tested, 0.56% active;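 active means inhibition above the mean of all tested compounds plus 3 SD, set per campaign, cut at about 35% in these data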;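 further: 0% = DMSO wells and 100% = thioflavine S control wells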
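System: NS3 helicase fragment of HCV / Schedule: 1 h at 25 °C / Control set: DMSO alone as 0% and 110 µM thioflavine S as 100% / Reagent: Cy5/quencher beacon DNA duplex and ATP to start / Technique: Cy5 fluorescence / Replication: singlicate / Evaluation: % inhibition of end-to-start signal ratio versus controls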
MEKK2 WT-MEK5: raises or lowers MEK5 binding to wildtype human MEKK2 PB1 domain | Q9Y2U5 | bead flow cytometry, Alexa488-MEK5 binding to MEKK2 WT; actives lie on both sides | binding response (% of control), % at 10 µM | 290,000 tested, 1.1% active | AID 1531; in the data active means binding response below about 67% or above about 130%
FID counter: counter-screen for HCV NS3 helicase inhibitors: DNA intercalator displacement; 290,000 tested, 0.17% active; inhibition, % at 7.9 µM; DNA fluorescent intercalator displacement, fluorescence; in the data active means inhibition above about 37%;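 further: 0% = vehicle and 100% = reference compound; higher means more ethidium bromide displaced from hairpin DNA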
T cruzi inh: blocks replication of Trypanosoma cruzi; inhibition, % (no concentration beside the values); T. cruzi beta-gal in NIH3T3, luminescence, 90 h; 300,000 tested, 1.4% active;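 active means mean inhibition across valid replicates above about 55%, limit read from the data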;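 further: signal also drops with host cell toxicity which is not excluded here; 0% = plate median of DMSO wells and 100% = zero luminescence signal; higher percent means less beta-gal luminescence so fewer parasites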
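System: NIH/3T3 fibroblasts plus reporter T. cruzi. Medium: DMEM plus 2% FBS. Probe or stimulus: 5000 reporter trypomastigotes per well. Compound: single 50 nL compound addition per well in DMSO. Incubation: co-culture of at least 90 h after 3 h attachment. Detection: GalScreen β-gal luminescence, detergent lysis, 60 min. Evaluation: parasite load inhibition, %.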
MEKK2mut PB1 HTS: signal of MEK5 binding to mutant human MEKK2 PB1 domain; bead flow cytometry, Alexa488-MEK5 binding to MEKK2 mutant; percent response, % at 10 µM; 290,000 tested, 0.35% active; in the data active means percent response above about 24%, passing the limit was not always enough
MEKK3 PB1 HTS: MEKK3-MEK5 PB1 interaction, increase or decrease; binding response (% of control), % at 10 µM; 290,000 tested, 1.4% active; bead-based flow cytometry, Alexa488-MEK5 binding to MEKK3; actives lie on both sides; 0 = blocked by unlabeled MEK5, 100 = vehicle; AID 1529;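 active means binding response more than 3 SD above or below the average of its plate-row segment, actives on both sides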;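 further: Alexa488 bead fluorescence after subtracting the streptavidin-only scavenger bead signal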
Target sequence (Q99759 whole entry, looked up): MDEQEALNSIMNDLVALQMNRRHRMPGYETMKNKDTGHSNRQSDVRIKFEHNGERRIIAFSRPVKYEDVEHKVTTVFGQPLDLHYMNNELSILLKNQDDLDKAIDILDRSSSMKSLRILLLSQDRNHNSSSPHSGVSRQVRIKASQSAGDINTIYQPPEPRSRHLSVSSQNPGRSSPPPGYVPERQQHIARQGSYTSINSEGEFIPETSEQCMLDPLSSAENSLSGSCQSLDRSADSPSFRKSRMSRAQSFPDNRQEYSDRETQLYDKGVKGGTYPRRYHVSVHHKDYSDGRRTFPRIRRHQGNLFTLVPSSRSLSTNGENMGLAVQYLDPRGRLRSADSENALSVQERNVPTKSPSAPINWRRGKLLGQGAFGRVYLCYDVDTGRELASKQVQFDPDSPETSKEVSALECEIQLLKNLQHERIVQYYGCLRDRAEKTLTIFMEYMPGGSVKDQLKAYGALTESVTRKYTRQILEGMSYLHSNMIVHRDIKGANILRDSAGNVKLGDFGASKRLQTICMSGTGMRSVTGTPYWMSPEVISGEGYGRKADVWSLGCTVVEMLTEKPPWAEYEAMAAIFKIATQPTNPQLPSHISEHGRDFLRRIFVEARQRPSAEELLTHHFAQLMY
MEKK2wt confirm: raises or lowers MEK5 binding to wildtype human MEKK2, retest; shares compounds with MEKK3 PB1 HTS; AID 1892; binding response (% of control), % at 10 µM; bead flow cytometry, Alexa488-MEK5 binding to MEKK2 WT; actives lie on both sides; 5,900 tested, 2.4% active; in the data active means binding response below about 16% or above about 210%; inactive means in between
MEKK2mut confirm: signal of MEK5 binding to mutant human MEKK2, retest | shares compounds with MEKK3 PB1 HTS | bead flow cytometry, Alexa488-MEK5 binding to MEKK2 mutant | percent response, % at 10 µM | 5,900 tested, 2% active; in the data active means percent response mostly above about 71%, no sharp cut-off; inactive means mostly below about 38%;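 further: higher means compound restores mutant binding toward wildtype level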
MEKK3 confirm: confirmation of inhibitors of MEK5 binding to human MEKK3. binding response (% of control), % at 10 µM. bead flow cytometry, Alexa488-MEK5 binding to MEKK3; hits give low values. 5,900 tested, 1.8% active. shares compounds with MEKK3 PB1 HTS. AID 1894;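 active means binding response below 72% of control, or above a set upper limit, though filed actives all read lower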;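 further: 100% = DMSO only wells and 0% = binding blocked by excess unlabeled MEK5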
Active calls of the source: *; . = not tested or not shown; [ ] = dose if it differs, or a comment.

SMILES | HCV NS3 hel inh | MEKK2 WT-MEK5 | FID counter | T cruzi inh | MEKK2mut PB1 HTS | MEKK3 PB1 HTS | MEKK2wt confirm | MEKK2mut confirm | MEKK3 confirm
COCCN1CCN(C(=O)c2ccc3oc(CCc4ccccc4)nc3c2)CC1 | -6 | 105 | -18 | -1 | 4 | 99 | . | . | .
COc1ccc2c(c1)[nH]c1c(N3CCN(Cc4ccc5c(c4)OCO5)CC3)ncnc12 | -42 | 152* | 15 | 34 | 8 | 114 | 146 | 33 | 107
CCN(CC)c1ccc(/C=C/c2nc3ccccc3s2)cc1 | -1 | 81 | 2 | 27 | 2 | 98 | . | . | .
NC(=O)CC(NC(=O)Cc1ccc(Cl)cc1)c1ccc(NC2CC3CCC2C3)c([N+](=O)[O-])c1 (stereo unspecified) | -22 | 97 | -16 | 0 | -7 | 99 | . | . | .
COc1nc(OC)nc(N2CCCCCC2)n1 | -7 | 100 | 1 | -8 | 5 | 98 | . | . | .
COc1cc(/C=C2\C(=O)NN(c3ccccc3)C2=O)ccc1OCC(N)=O | 15 | 122 | -34 | -4 | 2 | 134* | 102 | 3 | 102
Nc1ccc(-c2nc3ccc(N)cc3[nH]2)cc1 | -38 | 73 | 36 | -12 | -17 | 69 | . | . | .
CC(=O)Nc1cc[n+](C(C)C(=O)c2ccc(Cl)cc2)cc1 (stereo unspecified) | 1 | 54 | 5 | -3 | -14 | 41*[inhibitor] | 103 | 0 | 100
NC(=O)C(c1ccccn1)c1ncc(C(F)(F)F)cc1Cl (stereo unspecified) | 16 | 52 | -6 | -9 | -14 | 40*[inhibitor] | 101 | -1 | 103
COc1ccc2[nH]c(C(=O)NCc3ccccc3)c(C)c2c1 | -1 | 105 | -13 | 2 | 10 | 110 | . | . | .
COCC(=O)N1CCC(Oc2ccc(C(=O)NC(C)c3nc(C)sc3C)cc2)CC1 (stereo unspecified) | -2 | 95 | -31 | 7 | -3 | 96 | . | . | .
O=C(Cn1cc(SCc2cccc(Cl)c2)c2ccccc21)N1CCOCC1 | -12 | 111 | -24 | 15 | 1 | 140* | 101 | -17 | 98
CCN(CC)CCN(C(=O)c1ccc2c(c1)CCCC2)c1nc2ccc(F)cc2s1 | -23 | 154* | -3 | 55* | 8 | 108 | 136 | 10 | 105
CC(C)(C)NC(=O)CON=C1c2ccccc2-c2ccccc21 | -9 | 98 | -17 | -5 | -1 | 99 | . | . | .
COc1ccccc1N=Nc1nc(-c2ccccc2)c(-c2ccccc2)[nH]1 | 5 | 92 | -4 | 46 | -2 | 95 | . | . | .
CCN1C(=O)[C@@H]2Cc3c([nH]c4ccccc34)C(c3ccc(OC)cc3)N2C1=S (stereo partly specified) | 7 | 91 | -25 | 35 | -1 | 96 | . | . | .
COC(=O)CCCC1=CC2=C(c3ccccc3)C(=O)C(C)(OC(=O)C3CCCC3)C(=O)C2=CN1c1ccccc1 (stereo unspecified) | . | 154* | . | -25 | 1 | 128* | 87 | -5 | 94
Clc1cccc(CNCCNCc2cccc(Cl)c2)c1 | -15 | 187* | 0 | 6 | 17 | 115 | 161 | 37 | 108
O=C(CN1C(=O)NC2NC(=O)NC21)NN=C1CCCC1 (stereo unspecified) | 2 | 109 | -3 | -1 | 0 | 150* | 104 | 7 | 102
COc1ccccc1C1CC(c2ccc(NS(C)(=O)=O)cc2)=NN1S(=O)(=O)c1ccccc1 (stereo unspecified) | -16 | 88 | -31 | 15 | 1 | 100 | . | . | .
COc1cc(C#N)c(NC(=O)CN2CCC(C(N)=O)CC2)cc1OC | 8 | 97 | 1 | -12 | 4 | 100 | . | . | .
Cc1[nH]c2ccccc2c1CN1CCC(Cc2ccccc2)CC1 | -32 | 145* | 18 | 94* | 30 | 103 | 138 | 28 | 107
Cc1cc(C(=O)Nc2cccc3ncccc23)no1 | 7 | 121 | 0 | -10 | 6 | 127* | 97 | -4 | 97
Brc1ccc(/C=N/Nc2ccccn2)cc1 | -1 | 114 | -4 | 3 | 0 | 127 | . | . | .
CCCc1nc2nc(C)c(NS(=O)(=O)c3ccc(Cl)cc3)c(=O)n2[nH]1 | -2 | 103 | -10 | -8 | -1 | 103 | . | . | .
SMILES | HCV NS3 hel inh | MEKK2 WT-MEK5 | FID counter | T cruzi inh | MEKK2mut PB1 HTS | MEKK3 PB1 HTS | MEKK2wt confirm | MEKK2mut confirm | MEKK3 confirm
C=CCNCCOc1cccc(Br)c1 | -13 | 106 | 2 | -13 | 0 | 113 | . | . | .
O=C(C1=C[C@H](c2ccc(C(F)(F)F)cc2)C[C@H](OCCCCO)O1)N1CCOCC1 | 17 | 100 | -28 | 6 | -3 | 82*[inhibitor] | 99 | -3 | 98
CN1CCN(CC(=O)N2c3ccccc3C(C)(c3ccccc3)CC2(C)C)CC1 (stereo unspecified) | -22 | 119 | 16 | 32 | 15 | 109 | . | . | .
O=C(CN1C(=O)NC2(CCCc3ccccc32)C1=O)NCC(F)(F)F (stereo unspecified) | -1 | 99 | -1 | -16 | 1 | 102 | . | . | .
CCCCNc1c([N+](=O)[O-])cc(C(=O)O)cc1[N+](=O)[O-] | 9 | 107 | -2 | 2 | 0 | 138* | 103 | 1 | 102
O=S(=O)(/C=C/c1ccccc1)N1CCN(c2ccc(F)cc2)CC1 | -5 | 82 | -19 | -15 | -10 | 74*[inhibitor] | 105 | 5 | 105
O=C1CCCc2nc(NCc3ccco3)ncc21 | -4 | 111 | -1 | -13 | 24* | 112 | 101 | 0 | 98
O=C(NCc1ccco1)c1ccc(Cn2c(=O)c3ccccc3n(Cc3ccc(Cl)cc3)c2=O)cc1 | -22 | 122 | -2 | 41 | 8 | 133* | 108 | 3 | 105
Fc1ccc(-c2n[nH]c(=S)n2-c2ccc3c(c2)OCCO3)cc1 | 4 | 99 | -15 | -9 | -11 | 104 | . | . | .
